Measured values from different studies.

CC[C@H](C)[C@H](NC(=O)[C@H](CCC(=O)O)NC(=O)[C@H](CO)NC(=O)[C@@H](NC(=O)[C@@H](N)CO)C(C)C)C(=O)N[C@@H](CCC(N)=O)C(=O)N[C@@H](CC(C)C)C(=O)N[C@@H](CCSC)C(=O)N[C@@H](Cc1cnc[nH]1)C(=O)N[C@@H](CC(N)=O)C(=O)N[C@@H](CC(C)C)C(=O)NCC(=O)N[C@@H](CCCCN)C(=O)N[C@@H](Cc1cnc[nH]1)C(=O)N[C@@H](CC(C)C)C(=O)N[C@@H](CC(N)=O)C(=O)N[C@@H](CO)C(=O)N[C@@H](CCSC)C(=O)N[C@@H](CCC(=O)O)C(=O)N[C@@H](CCCN=C(N)N)C(=O)N[C@H](C(=O)N[C@@H](CCC(=O)O)C(=O)N[C@@H](Cc1c[nH]c2ccccc12)C(=O)N[C@@H](CC(C)C)C(=O)N[C@@H](CCCN=C(N)N)C(=O)N[C@@H](CCCCN)C(=O)N[C@@H](CCCCN)C(=O)N[C@@H](CC(C)C)C(=O)N[C@@H](CCC(N)=O)C(=O)N[C@@H](CC(=O)O)C(=O)N[C@H](C(=O)N[C@@H](Cc1cnc[nH]1)C(=O)N[C@@H](CC(N)=O)C(=O)N[C@@H](Cc1ccccc1)C(=O)O)C(C)C)C(C)C
compound remaining (chemical stability, HPLC; aqueous buffer; 0.5 mg/mL, 10 min, pH 6.5): 100%

CC(C)n1cc(C#N)c2cc(-n3cc(C(=O)O)cn3)ccc21
half-life (human, plasma; oral, 25 mg, single dose, fasted, healthy volunteers): 8.1 h

Cn1cc(-c2ccc(S(=O)(=O)[C@@H]3C[C@@H](C(=O)NC4(C#N)CC4)N(C(=O)C4(C(F)(F)F)CC4)C3)c(C(F)(F)F)c2)cn1
half-life (human, plasma; oral, 100 mg, single dose, fasted, healthy volunteers): 13.1 h

CCCCC(=O)OCOC(=O)C1CC(C)(C)N([O])C1(C)C (stereo not shown)
half-life (chemical stability; bovine, serum): 0.817 h

CC(=O)N[C@@H](Cc1ccccc1)C(=O)N[C@@H](Cc1ccccc1)C(=O)N1CCC[C@H]1C(=O)N[C@@H](CC(C)C)C(=O)NCC(=O)N[C@@H](CC(C)C)C(=O)N[C@@H](C)C(=O)NCC(=O)N[C@@H](CC(=O)O)C(=O)N[C@@H](CC(=O)O)C(=O)O
half-life (chemical stability; human, plasma; 1 mM, pH 7.4): 20.7 h

CC(C)(O)c1ccccc1-c1ccc2[nH]c(/C=C/c3ccc(C(F)(F)F)cc3)nc2c1
half-life (male human, plasma; oral, 30 mg, single dose, fasted, healthy volunteers): 82.6 h

CC(C)(C)c1ccc(O)c(CN(Cc2cc(C(C)(C)C)ccc2O)C2CCC(NC(N)=O)CC2)c1 (stereo not shown)
Vd (male C57BL/6 mouse, plasma; oral, 10 mg/kg, single dose): 2.79 L

COc1ccc([C@@H]2CN(C(=O)[C@@H](O)CO)C[C@@]2(C)[C@@H](C)O)cc1OC1CN(c2ccc(C)cn2)C1
half-life (human, plasma; oral, 30 mg, single dose, healthy volunteers): 12.3 h

CO[C@@H]1[C@H](OC(=O)N2CC(CCN3CCOCC3)C2)CC[C@]2(CO2)[C@H]1[C@@]1(C)O[C@@H]1CC=C(C)C
half-life (human, plasma; subcutaneous, 2.4 mg, single dose, healthy volunteers): 0.69 h

COCCOc1cnc2ccn([C@H](C)c3nnc4c(F)cc(-c5cnn(C)c5)cn34)c(=O)c2c1
half-life (human, plasma; oral, 400 mg, multiple doses, once daily, patients): 7.7 h
